Results from different studies.
Protocols differ between the studies behind these lines.
Sample: plasma

SMILES | system | setting | Cmax [ng/mL]
Cn1cc(Nc2nc(N)nc(-c3cccc(-n4ccc5cc(C6CC6)cc(F)c5c4=O)c3CO)n2)cn1 | human | oral, 5 mg, single dose, fasted, suspension | 28.6
N[C@@H]1c2cccnc2[C@H](OC(=O)N2CCC(n3c(=O)[nH]c4ncccc43)CC2)CC[C@H]1c1cccc(F)c1F | human | oral, 75 mg, single dose | 923
CNC(=O)n1ccc2cc(Oc3ccnc(NC(=O)c4ccc(C5CCN(CCO)CC5)cc4)c3)c(OCCOC)cc21 | human | oral, 35 mg, single dose, fed, healthy volunteers | 6.81
CC(C)n1c(Nc2cccnc2)nc2cnc(Nc3ccc(N4CCN(C)CC4)cc3)nc21 | male human | oral, 100 mg, single dose | 45.7
CC(=O)N[C@H]1CC[C@H](NC(=O)CN2CCN(c3nncc(-c4ccc(C)cc4)n3)CC2)CC1 | female human | oral, 100 mg, single dose, fasted | 1550
Cc1ccc(C(=O)Nc2ccc(CN3CCN(C)CC3)c(C(F)(F)F)c2)cc1C#Cc1cnc2[nH]ncc2c1 | human | oral, 20 mg, single dose, fed, healthy volunteers | 5.02
COc1ccc([C@@H](O)c2cc(-c3ncnc4cc(N5CCOCC5)ccc34)c(F)cc2Cl)nn1 | human | oral, 200 mg, single dose, patients | 854
Cl.[2H]C([2H])([2H])CC(=O)c1cnc(NC(=O)C2CC2)cc1Nc1cccc(-c2ncn(C([2H])([2H])[2H])n2)c1OC | human | oral, 20 mg, multiple doses, once daily, fasted | 132
NS(=O)(=O)OC[C@@H]1C[C@@H](n2ccc3c(N[C@H]4CCc5ccccc54)ncnc32)C[C@@H]1O | human | intravenous, 15 mg/m², patients | 127
C[C@H](O)C(=O)C1=Nc2c(nc(N)[nH]c2=O)NC1 | human | oral, 20 mg/kg, single dose, healthy volunteers | 1.51
CN1CC[C@@H](c2c(O)cc(O)c3c(=O)cc(-c4ccc(C(F)(F)F)cc4Cl)oc23)[C@@H]1CO | human | oral, 150 mg, patients | 245
